Results on 23 molecules are retold here after ChEMBL document CHEMBL1137321, “Identification of small molecule agonists of the orphan nuclear receptors liver receptor homolog-1 and steroidogenic factor-1” (J Med Chem, 2006).

Each structure is given as a SMILES string. Calls of active or inactive are those of the source. The calls are words filed in the database; no cut-off is given here.

In assay [1] the target is T1, Steroidogenic factor 1 (Homo sapiens, UniProt Q13285). In words: Binding affinity to human SF1 by FRET-based peptide recruitment assay. Summed up:
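FRET assay measuring recruitment of a DAX-1 peptide (aa 1-23) to human SF-1. The apo-receptor starts with 1 equiv of bound phospholipid. Relative efficacy is normalized to the reference agonist at ±5%.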

The target in assay [2] is T2, Nuclear receptor subfamily 5 group A member 2 (Homo sapiens, UniProt O00482). In words: Binding affinity to human LRH1 relative to 3-(E-Oct-4-en-4-yl)-1-phenylamino-2-phenyl-cis-bicyclo[3.3.0]oct-2-ene by FRET-based peptide recruitment assay. Summed up:
(§1)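 The apo-receptor starts with 1 equiv of bound phospholipid. EC50 determined, n = 3. Relative efficacy is normalized to the reference agonist at ±5%.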

The target in assay [3] is T2, Nuclear receptor subfamily 5 group A member 2. In words: Binding affinity to human LRH1 by FRET-based peptide recruitment assay. The method in brief:
as §1

Assay [4] concerns the target T1, Steroidogenic factor 1. In words: Binding affinity to human SF1 relative to 3-Hexyl-1-phenylamino-2-phenyl-cis-bicyclo[3.3.0]oct-2-ene1 by FRET-based peptide recruitment assay. The method in brief: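 FRET assay measuring recruitment of a DAX-1 peptide (aa 1-23) to human SF-1. The apo-receptor starts with 1 equiv of bound phospholipid. EC50 determined, n = 3. Relative efficacy is normalized to the reference agonist at ±5%.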

Assay [5] deals with T2, Nuclear receptor subfamily 5 group A member 2. In words: Agonist activity at human LRH1 expressed in CV1 cells assessed as SHP reporter gene transactivation by luciferase assay. Format: functional, cell-based, CV-1. (A reporter such as luciferase makes a cellular process visible.)
Assay [6] shares this target. In words: Agonist activity at human LRH1 assessed as induction of SHP mRNA expression in HepG2 cells at 10 uM. Format: functional, cell-based. The method in brief:
(§2)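 Human liver cells (HepG2 cells or primary hepatocytes) treated with 10 µM compound; SHP mRNA expression quantified by quantitative PCR.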

Assay [7] has the same target. In words: Agonist activity at human LRH1 assessed as induction of SHP mRNA expression in human primary hepatocytes at 10 uM. To be noted: Hepatocyte. Format: functional, cell-based. Summed up:
as §2

In general, EC50 refers to the concentration at which the effect is half-maximal.

T2 sequence (O00482 whole entry): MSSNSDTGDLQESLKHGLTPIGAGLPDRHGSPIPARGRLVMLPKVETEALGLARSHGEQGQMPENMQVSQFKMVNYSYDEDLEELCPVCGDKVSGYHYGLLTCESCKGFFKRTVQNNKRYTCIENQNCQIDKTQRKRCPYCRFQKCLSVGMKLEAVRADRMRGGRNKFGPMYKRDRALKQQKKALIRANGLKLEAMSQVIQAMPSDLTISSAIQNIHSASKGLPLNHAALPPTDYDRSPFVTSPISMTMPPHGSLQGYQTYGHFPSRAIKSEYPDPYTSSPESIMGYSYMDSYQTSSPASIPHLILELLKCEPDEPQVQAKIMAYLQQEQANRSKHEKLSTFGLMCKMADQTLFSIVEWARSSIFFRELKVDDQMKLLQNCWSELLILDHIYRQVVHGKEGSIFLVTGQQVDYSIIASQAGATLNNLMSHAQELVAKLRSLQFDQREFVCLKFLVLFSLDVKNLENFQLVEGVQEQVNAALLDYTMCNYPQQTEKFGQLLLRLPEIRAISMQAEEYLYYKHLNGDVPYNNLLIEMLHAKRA
T1 sequence (Q13285 whole entry, the tested form may be a part): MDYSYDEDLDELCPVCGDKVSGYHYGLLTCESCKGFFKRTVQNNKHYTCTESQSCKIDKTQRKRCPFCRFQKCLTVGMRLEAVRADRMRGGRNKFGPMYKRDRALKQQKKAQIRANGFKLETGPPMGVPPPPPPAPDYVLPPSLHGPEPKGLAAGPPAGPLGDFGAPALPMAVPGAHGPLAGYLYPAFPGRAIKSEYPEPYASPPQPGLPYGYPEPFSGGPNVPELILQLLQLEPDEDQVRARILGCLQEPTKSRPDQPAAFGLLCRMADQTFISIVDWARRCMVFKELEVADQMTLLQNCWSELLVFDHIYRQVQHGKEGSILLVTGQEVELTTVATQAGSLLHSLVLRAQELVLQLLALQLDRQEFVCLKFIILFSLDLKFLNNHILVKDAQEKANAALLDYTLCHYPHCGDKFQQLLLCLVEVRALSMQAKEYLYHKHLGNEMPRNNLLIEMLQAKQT

Turning to `CCC/C=C(\CCC)C1=C(C)[C@]2(Nc3ccccc3)CCC[C@@H]2C1`, the EC50 on Steroidogenic factor 1 [1] is more than 10000 nM; in assay [3] it was 90 nM. The molecule further had an Efficacy in assay [2] of 15%.
Regarding `CCCCCCC1=C(c2ccccc2)[C@]2(Nc3ccc(I)cc3)CCC[C@@H]2C1` (relative stereo), the EC50 (at Steroidogenic factor 1 [1]; in assay [3]) was more than 10000 nM throughout.
As for `CCCCC(C)C1=C(c2ccccc2)[C@]2(Nc3ccccc3)CCC[C@@H]2C1` (relative stereo), the EC50 at Steroidogenic factor 1 [1] turned out to be 130 nM; in assay [3], 70 nM. The Efficacy at Steroidogenic factor 1 [4] amounted to 90%; in assay [2], 45%.
For `CCCCCCCCC(C)C1=C(c2ccccc2)[C@]2(Nc3ccccc3)CCC[C@@H]2C1` (relative stereo) the same measures were 130 nM, 320 nM, 95% and 25%.
Take `CCCCC/C=C(\CCCCC)C1=C(c2ccccc2)[C@]2(Nc3ccccc3)CCC[C@@H]2C1` (relative stereo): the 50% effective concentration (EC50) at Steroidogenic factor 1 [1] was 14 nM; in assay [3], more than 10000 nM. In addition, on Steroidogenic factor 1 [4], the Efficacy turned out to be 30%.
For the molecule `CCCCCCCCCCCCC1=C(c2ccccc2)[C@]2(Nc3ccccc3)CCC[C@@H]2C1` (relative stereo), the concentration for a half-maximal effect (EC50) (at Steroidogenic factor 1 [1]; in assay [3]) was more than 10000 nM each time.
With `CCCCCCC1=C(c2ccccc2)[C@]2(Nc3cccc(C)c3C)CCC[C@@H]2C1` (relative stereo), the 50% effective concentration (EC50) at Steroidogenic factor 1 [1] came to 11 nM; in assay [3], 30 nM. The values for the Efficacy (at Steroidogenic factor 1 [4]; in assay [2]) were 20% and 30%, respectively.
On to `CC/C=C(\CC)C1=C(c2ccccc2)[C@]2(Nc3ccccc3)CCC[C@@H]2C1` (relative stereo), for which the results for the EC50 (at Steroidogenic factor 1 [1]; in assay [3]) were 800 nM and 1400 nM, respectively. Besides, the values for the Efficacy (at Steroidogenic factor 1 [4]; in assay [2]) were 80% and 50%, respectively.
As to `CCCCCCC1=C(c2ccccc2)[C@]2(Nc3ccc(C(C)(C)C)cc3)CCC[C@@H]2C1` (relative stereo), the 50% effective concentration (EC50) (on Steroidogenic factor 1 [1]; in assay [3]) was more than 10000 nM in each case.
Take `CCC/C=C(\CCC)C1=C(c2ccc3ccccc3c2)[C@]2(Nc3ccccc3)CCC[C@@H]2C1` (relative stereo): the results for the EC50 (on Steroidogenic factor 1 [1]; in assay [3]) were 130 nM and 60 nM, respectively. Also, the Efficacy came to 30% at Steroidogenic factor 1 [4] and 55% in assay [2].
On to `CCCCCCC1=C(c2ccccc2)[C@]2(Nc3ccc(OC(F)(F)F)cc3)CCC[C@@H]2C1` (relative stereo), for which the concentration for a half-maximal effect (EC50) (at Steroidogenic factor 1 [1]; in assay [3]) was more than 10000 nM each time.
With `c1ccc(N[C@@]23CCC[C@@H]2CC(C2CCCCC2)=C3c2ccccc2)cc1` (relative stereo), the EC50 on Steroidogenic factor 1 [1] is 180 nM; in assay [3], 230 nM. The Efficacy at Steroidogenic factor 1 [4] was 65%; in assay [2], 25%.
For `CCCCCCC1=C(c2ccccc2)[C@]2(Nc3cccc(F)c3)CCC[C@@H]2C1` (relative stereo) the same measures were 560 nM, 330 nM, 70% and 45%.
With `CC1=C(c2ccccc2)[C@]2(Nc3ccccc3)CCC[C@@H]2C1` (relative stereo), the EC50 was more than 10000 nM at Steroidogenic factor 1 [1] and 2100 nM in assay [3]. The same molecule gave an Efficacy in assay [2] of 20%.
The molecule `CCCCCCC1=C(c2ccccc2)[C@]2(Nc3ccccc3)CCC[C@@H]2C1` (relative stereo) gave an Efficacy in assay [2] of 45%. In assay [3], this molecule yielded a half-maximal effective concentration (EC50) of 34 nM.
Take `CCCCCCC1=C(c2ccccc2)[C@]2(Nc3cccc4ccccc34)CCC[C@@H]2C1` (relative stereo): the EC50 on Steroidogenic factor 1 [1] is more than 10000 nM; in assay [3], 1200 nM. In assay [2], the Efficacy was 45%.
`CCC/C=C(\CCC)C1=C(C2CCCCC2)[C@]2(Nc3ccccc3)CCC[C@@H]2C1` (relative stereo): the values for the EC50 (on Steroidogenic factor 1 [1]; in assay [3]) were 10 nM and 12 nM, respectively. Also, the Efficacy on Steroidogenic factor 1 [4] came to 90%; in assay [2], 50%.
As to `CCC/C=C(\CCC)C1=C(c2ccc(Br)cc2)[C@]2(Nc3ccccc3)CCC[C@@H]2C1` (relative stereo), the EC50 was 170 nM at Steroidogenic factor 1 [1] and 160 nM in assay [3]. Also, the figures for the Efficacy (at Steroidogenic factor 1 [4]; in assay [2]) were 35% and 70%, respectively.
Regarding `CCC/C=C(\CCC)C1=C(c2ccccc2)[C@]2(Nc3ccccc3)CCC[C@@H]2C1` (relative stereo), the concentration giving a half-maximal response (EC50) was 1000 nM in assay [5] and 430 nM in assay [3]. Further, on Steroidogenic factor 1 [4], the Efficacy was found to be 50%. In addition, the result in assay [6] and in assay [7] was Active.
`CCCCCCC1=C(c2ccccc2)[C@]2(Nc3ccc(Cl)cc3)CCC[C@@H]2C1` (relative stereo): the figures for the EC50 (on Steroidogenic factor 1 [1]; in assay [3]) were 700 nM and 1000 nM, respectively. Moreover, the Efficacy on Steroidogenic factor 1 [4] turned out to be 25%; in assay [2], 15%.
For `c1ccc(N[C@@]23CCC[C@@H]2CC(c2ccccc2)=C3c2ccccc2)cc1` (relative stereo) the same measures were 120 nM, 150 nM, 55% and 35%.
For `CCC/C=C(\CCC)C1=C(c2cccc(OC)c2)[C@]2(Nc3ccccc3)CCC[C@@H]2C1` (relative stereo) the same measures were 140 nM, 100 nM, 45% and 115%.
For the molecule `CCC/C=C(\CCC)C1=C(CCCC)[C@]2(Nc3ccccc3)CCC[C@@H]2C1` (relative stereo), the figures for the concentration giving a half-maximal response (EC50) (on Steroidogenic factor 1 [1]; in assay [3]) were 30 nM and 22 nM, respectively. For the same molecule, the Efficacy on Steroidogenic factor 1 [4] was 95%; in assay [2] it was 50%.
